Screening results deposited in PubChem BioAssay by The Scripps Research Institute Molecular Screening Center.
Only some compounds are listed: those with a hit (about 1.7% of all), similar ones and a draw of the others.
PP1 counter: PP1-alpha phosphatase inhibitors, primary screen, counter-screen for PP5 inhibitor project, biochemical, fluorescence, OMFP substrate, single point. Serine/threonine-protein phosphatase PP1-alpha catalytic subunit (Homo sapiens), P62136. purified PP1alpha. inhibition, % at 6.7 µM. 320,000 tested, 0.9% active;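 active means inhibition above the mean inhibition of all tested compounds plus 3 SD, computed separately for each screening campaign, cut at about 15% in these data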
Target sequence (P62136 whole entry, looked up): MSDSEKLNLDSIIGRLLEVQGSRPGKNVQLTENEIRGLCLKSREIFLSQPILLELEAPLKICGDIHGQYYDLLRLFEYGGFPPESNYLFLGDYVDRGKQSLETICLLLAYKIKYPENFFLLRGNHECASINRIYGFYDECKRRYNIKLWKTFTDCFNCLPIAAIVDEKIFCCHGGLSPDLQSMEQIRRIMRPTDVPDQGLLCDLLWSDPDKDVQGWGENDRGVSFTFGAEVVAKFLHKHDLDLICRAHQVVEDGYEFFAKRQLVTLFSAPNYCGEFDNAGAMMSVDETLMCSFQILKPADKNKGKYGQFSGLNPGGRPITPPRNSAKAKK
HCV core dimer: inhibitors of HCV core protein dimerization, primary screen, biochemical, TR-FRET, high-throughput. AID 1899, 2009. TR-FRET GST/Flag-core106 dimerization, 1536-well. inhibition, % at 5 µM. 300,000 tested, 0.33% active;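 active means inhibition above the mean of all tested compounds plus 3 SD, set per screening campaign, cut at about 45% in these data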
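System: GST-tagged and Flag-tagged HCV core protein residues 1-106 / Input: core106 proteins, GST 13.5 nM and Flag 17 nM / Buffer or medium: KF-containing HEPES buffer, pH 7.45, DTT, CHAPS, BSA / Probe or stimulus: Eu-anti-GST and XL665-anti-Flag labelled anti-tag antibodies / Schedule: 4 h, 22.5 °C incubation / Technique: TR-FRET 671 and 617 nm emission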
ZTA DNA inh: counter-screen for EBNA-1 inhibitors: inhibitors of Epstein-Barr virus ZTA; ZTA-DNA binding, fluorescence polarization; inhibition, % at 11 µM; AID 2234; 320,000 tested, 0.15% active; P03206; in the data active means inhibition above about 33%
Target sequence (P03206 whole entry, looked up): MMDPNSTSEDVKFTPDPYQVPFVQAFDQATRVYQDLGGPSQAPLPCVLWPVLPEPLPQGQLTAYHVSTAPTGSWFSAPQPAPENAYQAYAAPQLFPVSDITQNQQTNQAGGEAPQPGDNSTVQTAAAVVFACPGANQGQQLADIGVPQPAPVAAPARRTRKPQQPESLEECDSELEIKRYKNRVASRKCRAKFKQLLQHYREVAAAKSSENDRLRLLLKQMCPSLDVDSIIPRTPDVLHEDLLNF
PP5 primary: PP5 phosphatase inhibitors, primary screen, biochemical, fluorescence | purified PP5c, OMFP substrate fluorescence | Serine/threonine-protein phosphatase 5 (Homo sapiens), P53041 | inhibition, % at 6.7 µM | 320,000 tested, 0.18% active;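 active means inhibition above the campaign's mean inhibition across all tested compounds plus 3 SD, cut at about 9.5% in these data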
EBNA-1 inhibitor: EBNA-1 DNA-binding inhibitors, primary screen, biochemical, fluorescence polarization; inhibition, % at 14.8 µM; 300,000 tested, 0.34% active; in the data active means inhibition above about 28%
PP1 confirm: PP1 phosphatase inhibitors, confirmation, biochemical, fluorescence, OMFP substrate, triplicate; 1,900 tested, 52% active; inhibition, % at 6.7 µM; purified PP1alpha; shares compounds with PP1 counter;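 active means mean PP1 inhibition above a set limit taken from the earlier primary screen, cut at about 15% in these data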
PP5 inh counter: PP5 phosphatase inhibition by PP1 hits, confirmation, counter-screen for PP1 inhibitor project, biochemical, fluorescence, triplicate | shares compounds with PP1 counter | purified PP5c, OMFP fluorescence | inhibition, % at 6.7 µM | 1,900 tested, 4% active | AID 2360, 2010;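 active means mean PP5 inhibition over triplicate wells above about 9.5% taken from the earlier PP1 screen, limit read from the data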
Of the large screens only hits and unclear results are named; the others gave an inactive call (follow-up assays come after a bar, where shown).

COc1ccc(C(=O)NCCNc2nc3ccc(C)cc3cc2C#N)cc1OC	none
CC(=O)Nc1ccc(S(=O)(=O)NC(C)C(=O)NCCc2ccc(F)cc2)cc1 (stereo not given)	none
Fc1cccc(CSc2ccc3nnc(-c4ccccn4)n3n2)c1	PP1 counter 18 | PP1 confirm inactive | PP5 inh counter inactive
COc1ccc(/C=N/N2C(=O)CSC2=S)cc1Br	PP1 counter 25 | PP1 confirm 22 | PP5 inh counter inactive
CCOC(=O)c1sc(N2C(=O)C(O)=C(C(=O)c3ccc(C)o3)C2c2ccc(OC)c(OC)c2)nc1C (stereo not given)	PP1 counter 37 | PP1 confirm 35 | PP5 inh counter inactive
COc1ccc(C(=O)Nc2ccc(-c3nnn(CC(=O)NCc4ccco4)n3)cc2)cc1	PP1 counter 20 | PP1 confirm 24 | PP5 inh counter inactive
Cc1cccc(N2CSC3=C(C#N)C(c4ccc(C)o4)CC(=O)N3C2)c1 (stereo not given)	PP1 counter 20.2, HCV core dimer 84.5 | PP1 confirm 16.4 | PP5 inh counter inactive
CC(C)N1C(=O)CSC1c1ccc(Br)cc1 (stereo not given)	PP1 counter 87 | PP1 confirm inactive | PP5 inh counter inactive
O=C(O)c1cc(-c2ccc(Cl)cc2)n(-c2cccc(Cl)c2)n1	PP1 counter 50 | PP1 confirm 49 | PP5 inh counter inactive
O=c1c2ccccc2c(C=Nc2cccc(S(=O)(=O)NC3=NCCCCC3)c2)c(O)n1Cc1ccccc1	PP1 counter 19.1 | PP1 confirm inactive | PP5 inh counter inactive
CC(Sc1nnc(N)s1)C(=O)NC1CCCCC1C (stereo not given)	none
COc1ccc(OC)c(N2Cc3ccccc3C2)c1	none
N#Cc1c(NC(=O)COC(=O)C2CC3C=CC2C3)oc(-c2ccccc2)c1-c1ccccc1 (stereo not given)	PP1 counter 19, HCV core dimer 69 | PP1 confirm inactive | PP5 inh counter inactive
CCOC(=O)c1ncccc1NC(=O)CC(=O)Nc1cccnc1C(=O)OCC	PP1 counter 27 | PP1 confirm inactive | PP5 inh counter inactive
O=S(=O)(c1cnc(Cl)c(Br)c1)N1CCN(c2ncccn2)CC1	none
Cc1cccc(OCCn2c(NC(=O)c3ccco3)nc3ccccc32)c1	PP1 counter 19.5 | PP1 confirm inactive | PP5 inh counter inactive
COc1ccc2oc(C(=O)OCc3c(C)noc3C)c(C)c2c1	none
Cn1c(=O)oc2cc(S(=O)(=O)Nc3cccc(C(=O)O)c3)ccc21	PP1 counter 42 | PP1 confirm inactive | PP5 inh counter inactive
O=C(Nc1nnc(C2CC2)o1)c1ccc(S(=O)(=O)N2CCCCC2)cc1	PP1 counter 20.1 | PP1 confirm inactive | PP5 inh counter inactive
COc1cccc(OCc2nc3c4cnn(-c5ccccc5)c4ncn3n2)c1	none
O=c1cc(-c2ccc(F)cc2)[nH][nH]1	none
O=C(C1CCN(Cc2cn[nH]c2-c2ccc(F)cc2F)CC1)N1CCOCC1	PP1 counter 42.7 | PP1 confirm inactive | PP5 inh counter inactive
CCC[n+]1c2ccccc2cc2ccccc21	PP1 counter 25.2 | PP1 confirm 20.4 | PP5 inh counter inactive
CCCCCOc1ccc(NC(=O)C(=O)NCCCn2ccnc2)cc1	PP1 counter 44 | PP1 confirm inactive | PP5 inh counter inactive
Cc1ccc(C)c(S(=O)(=O)N2CCC(c3nc4c(nnn4Cc4ccc(F)cc4)c(=O)[nH]3)CC2)c1	PP1 counter 18 | PP1 confirm inactive | PP5 inh counter inactive
S=c1[nH]nc(-c2cccnc2)n1-c1ccc2c(c1)OCCO2	PP1 counter 52 | PP1 confirm inactive | PP5 inh counter inactive
Cc1ccc(-c2cc(C(=O)N/N=C/c3ccco3)[nH]n2)cc1	none | PP1 confirm inactive | PP5 inh counter inactive
CCCC(=O)NC(c1ccccc1OC)c1ccc2cccnc2c1O (stereo not given)	none
Cc1ccccc1NC(=O)CSc1nnc(NC(=O)c2ccco2)s1	none
N#Cc1c(-c2ccco2)cc(C2CC2)nc1N	none
CCOC(=O)c1cnc2nc(Cc3ccccc3)[nH]n2c1=O	none
Cc1cc(C(=O)N/N=C/c2ccc(-c3cccc(Cl)c3Cl)o2)n[nH]1	none
O=C(O)/C=C/C(=O)NCCCc1ccccc1	none
CCN(CC)S(=O)(=O)c1ccc2[nH]c(=O)cc(C(=O)Nc3ccccc3N3CCOCC3)c2c1	none (no result: HCV core dimer, EBNA-1 inhibitor)
O=C(Nc1ccccc1)c1ccc(Br)o1	none
N#Cc1c(-c2ccco2)cc(-c2ccccn2)nc1N	PP1 counter 27, HCV core dimer 73 | PP1 confirm inactive | PP5 inh counter inactive
Cn1nc(C(F)(F)F)c(C(=O)Nc2cccc(Cl)c2)c1Cl	none
CCCC(=O)Oc1ccccc1C1SCc2cc(C)c(C)cc2CS1	PP1 counter 22 | PP1 confirm inactive | PP5 inh counter inactive
N#CCc1ccc(OC(=O)c2cccnc2Cl)cc1	none
COc1ccc(C2CC(c3ccccc3)=NN2C(=O)c2cccs2)cc1 (stereo not given)	none
COC(=O)CCC(=O)OC1(C)C(=O)C2=CN(C3CCCC3)C(c3ccc(OC)cc3)=CC2=C(Br)C1=O (stereo not given)	PP1 counter 17, PP5 primary 9.7 | PP1 confirm inactive | PP5 inh counter 35
